Reference: the EternaBench riboswitch data

Tested on: MS2 coat protein
Assay: apparent Kd, MS2 coat protein; higher = weaker binding; RNA-MaP array; FMN 200 µM where present
In short: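 The apparent Kd comes from binding curves fitted cluster by cluster, filtered, and summarised as a median. Those curves followed SNAP-549-labelled MS2 coat protein from 0.7 or 1.5 nM, doubling to 3 µM, on Illumina sequencing-chip clusters where stalled E. coli RNA polymerase had transcribed the designs, without and then with constant ligand. The buffer was 100 mM Tris-HCl pH 7.5, 80 mM KCl, 4 mM MgCl2, BSA, DTT, yeast tRNA and Tween-20, and green signal was normalised to red-channel RNA signal and control-cluster median Fmax.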

[1] = designed as: ON switch for flavin mononucleotide, no ligand
[2] = ligand present: flavin mononucleotide, designed as: ON switch for flavin mononucleotide
[3] = designed as: OFF switch for flavin mononucleotide, no ligand
[4] = ligand present: flavin mononucleotide, designed as: OFF switch for flavin mononucleotide

Sequence | apparent Kd [1] | apparent Kd [2] | apparent Kd [3] | apparent Kd [4]
AAUUAAUUAAUACAUGAGGAUCACCCAUGUAAUUAUUAGAUCUAGGAUAUCAGCUCGAAUAGAGCUGAGAAGGAGAUCACAUGU | 19.4 nM | 15 nM | – | –
CAUGUGUUAGGAUAUGCACCGAUCUCCGAAAGGAGAUCGGUGCAGAAGGAACAUGAGGAUCACCCAUGUUGAUG | – | – | 39.9 nM | 140 nM
AUAAUGUAAGGAUAUCAGUCGACUAGCUGCGGCUAGUCGACUGAGAAGGUACAUGAGGAUCACCCAUGUGUUUC | – | – | 40.9 nM | 183 nM
CCUCCCUGAGGAUAUCCACCCUCAUACAUGAGGAUCACCCAUGUUCAUCCGUGGCUACCCGGAGAAGGCAGCUCUC | – | – | 44.9 nM | 41.8 nM
UUGGCAUCGUAGAAGGGUGACAUGAGGAUCACCCAUGUGACGAUAUUUCUCGAGAUAUGUCGUCCACAGGAUAUACGAGCGAAC | 72.3 nM | 42.4 nM | – | –
GGUGUGGCAGGAUAUACAUCGAAGGGUGCAAAGGGCUCGGCACAUGAGGAUCACCCAUGUAGAAGGGCCUACCA | – | – | 14.9 nM | 20.7 nM
CGGAUCAAUACAGGAUAUGGUGACGCACAUGAGGAUCACCCAUGUCCGCAGCGUGCUAAGCACGCCCAGAAGGGUAUUGAUUCG | 738 nM | 68.3 nM | – | –
CGAUAACCACAGAAGGCCCGGGACAUGAGGAUCACCCAUGUAGAAAGUGGGAGGAUAUGUGUACGCGGCAUGCUGACCUCGUGA | 210 nM | 28.6 nM | – | –
GUCGGAAACGACAAGUAGCAAUCGGAGGAUAUUCAUUAAAACAUGAGGAUCACCCAUGUAAAAUGGGAGAAGGCCGAUUGCUAC | 13.6 nM | 6.03 nM | – | –
GCCUGGACAGAGAAGGGCUACUCCAACCACAUGAGGAUCACCCAUGUUAGCAGGAUAUCUGGCAGGGCAUCCUCAAUUAUUAAA | 91.6 nM | 19.8 nM | – | –
AGAAACUACGAGAAGGACAUAUAAUUCUUCAGAUACAUGAGGAUCACCCAUGUAGGAUAUCGUAGUUUCAGGAUCGUGAGAUCA | – | – | 5.95 nM | 10.3 nM
UGACGGAGCUGAGGAUAUUACAUGAGGAUCACCCAUGUAAGUCUCCAGGAAACUGGAGACAAAUGUAAGAAGGCAGCUCCGUCA | – | – | 18.7 nM | 27.9 nM
UAUGACAUGAGGAUCACCCAUGUCAGCGAGAAAUGAGAGUCACAGGAUAUGUUUUCGGCCGGCAGACAGAAGGGUGACCCUGAG | 10.9 nM | 7.02 nM | – | –
CCAUGUUAGCAGGAUAUGCUAUUAAUCUUUUAUGCAGAAGGGCUUACAUGAGGAUCACCCAUGUAUUAAGUCUU | – | – | 11.3 nM | 19.5 nM
GAAUUCGCAUGAGGAUAUGCACUCAUUUCAUGUGCAGAAGGUAUUUCAUUAGACAUGAGGAUCACCCAUGUAUUGGUCAAUAAC | 19.1 nM | 16.1 nM | – | –
AGAAACUACGAGAAGGACAUGUGGUCCUUCAGUUACAUGAGGAUCACCCAUGUAGGAUAUCGUAGUUUCAGGAUCGUGAGAUCU | – | – | 32.5 nM | 13 nM
CCGCAAAAGCAGGAUAUCGUAUCGGAAACGAUACGAGAAGGGUUUACAUGAGGAUCACCCAUGUUCCUUAGCGG | – | – | 29.1 nM | 38 nM
AGCUGGUAGAGAGGAUAUCAUGUGCUGACAUGAGGAUCACCCAUGUAGGGACGUCGGUCCAAUUAUGAGAAGGCUCUACCAGCA | 80.5 nM | 48.2 nM | – | –
GCCGAAUGAACAUGAGGAUCACCCAUGUACAGGAAACUGAAUGAGGAUAUCCAUAGCAAAGCUAUGGAGAAGGCAUGGGUCGGC | 465 nM | 99.7 nM | – | –
AAUUUUUAACAGAAGGCGUUUAUAGUUAAGUUACGAGGAUAUGUUUUACAUGAGGAUCACCCAUGUUACUAGGGUAGUAUAUAU | 42.4 nM | 30.8 nM | – | –
UCUGGUCGAGGAUAUGCGUAAUGUGUUACGGCACGAGGUCUACAUGAGGAUCACCCAUGUAGAAGGCGAUCAGA | – | – | 13.9 nM | 12.7 nM
UAUGUGUCAGGAUAUUAGUAGUAUAUAGAUAUAUAUAUUACUGAGAAGGGACAUGAGGAUCACCCAUGUACCUU | – | – | 16.5 nM | 19.1 nM
CUAGUACAUGAGGAUCACCCAUGUCAGGAUAUUGGAUAUGACAUGGAAAACAUGUUUACAAGAAGGGACUAUAG | – | – | 285 nM | 290 nM
ACAUGUUUUGUAGGAUAUCACUUGUUAUGUUAUAUAUUUGUUAUAAUCUAUUGAGAAGGACAUUUACAUGAGGAUCACCCAUGU | – | – | 8.83 nM | 7.08 nM
CUCAUGUGAGGAUAUUCGGGCGGGCUCGUUUGGGUUUGUUUGGAGAAGGUACAUGAGGAUCACCCAUGUGCUGG | – | – | 218 nM | 77.8 nM
AGGCGGGCAGGAUAUGCGUACUGACGGGAAAACUGAAUGGUACAUGAGGAUCACCCAUGUAGAAGGGCUUUGAA | – | – | 50.1 nM | 38.3 nM
GCGUGGUUCUAGAAGGUGCUAGCGAUAAGCUAGCAAGGAUAUAGACAUGAGGAUCACCCAUGUCUUAAUGAAAUGGACACACGC | – | – | 5.3 nM | 4.85 nM
GUCAGCUCGUCAGGAUAUACGUCACUGCUUCGGCAGUGUGGUAAGAUCACAUGAGGAUCACCCAUGUAGAAGGGACGAGCUGAU | – | – | 12.3 nM | 291 nM

Sequence | apparent Kd [1] | apparent Kd [2] | apparent Kd [3] | apparent Kd [4]
AAACAACGUCAGAAGGCCGAUGGAUUUGACCACGGAGGAUAUGACAUGAGGAUCACCCAUGUGAUGCUUCUAACCCGCUGGGCC | – | – | 31.3 nM | 289 nM
GUUUUUUGUCAUGUACAUGAGGAACAUGAGGAUCACCCAUGUAGAAGGAAUUUUUUUAAGUUUAGUUAGGAUAUACAUAUAUUG | – | – | 50.6 nM | 31.9 nM
GGAUGACAUAGUCAUCCUUAACGAACAUGAGGAUCACCCAUGUAGGAUAUGCUACUCAACGAGUAGCAGAAGGACAUGUGUCUU | – | – | 26.5 nM | 142 nM
UGCGACCUAGGAUAUACAUGAGGAUCACCCAUGUGAUUCGGUGGCGCGAUCCUUGAAAGUAGAAGGAGGAGCAA | – | – | 40.1 nM | 35.3 nM
UUUUUUUGCUGAGGAUAUAGCGCGCGUUUUGCGCUAGAAGGCAGACAUGUGGUUCACCCAUGUACAUGAGGAUCACCCAUGUUA | 552 nM | 301 nM | – | –
GCCUCAGAAUUAAUUGUGAGAAGCAGAAGGCUAUAUCUUAUGUUAAACAUGAGGAUCACCCAUGUAGAGGAUAUGCUAUUACAG | – | – | 7.68 nM | 17.7 nM
CGCAGCGCAGGAUAUACAUGAGGAUCACCCAUGUACUGGCUCGGCACAGGGUCUCAAGGUAGAAGGGUGCAAAU | – | – | 22.6 nM | 23.1 nM
AUUUCGUCAGGAUAUCCUAGUAAUUGUUUCAUAUUUUCAUAGGAGAAGGGACAUGAGGAUCACCCAUGUUUGUC | – | – | 25.5 nM | 24.5 nM
CGAGGUGGAGUGAGGAUAUCGUGUUCGAAAGAACGUGAGAAGGCACAUGAGGAUCACCCAUGUGAUUCUGCUCG | – | – | 45.7 nM | 270 nM
AAUAAACAUGAGGAUCACCCAUGUCAGGAUAUCCAUUUGUUUUUGUUGGUUUUUUUUUGGAGAAGGGACGCUUA | – | – | 87.3 nM | 63 nM
GCCUCACAUGAGGAUCACCCAUGUCAGGAUAUCUCAGCCUCACAUCAAACAAGGCUUCAGAGAAGGGACGUAAA | – | – | 37.4 nM | 77.4 nM
ACAUGAGGAUCUCCCAUGUAAAAUUAGGAUAUAUAACUACACAUGAGGAUCACCCAUGUUUAACCGUAGAAGGGAUAAAUAAUU | 986 nM | 1020 nM | – | –
UUCAGACAUGAGGAUCACCCAUGUGAGGAUAUGAUGCGAUCGUCGAAAGACGAUAGCAUCAGAAGGUACAAAUG | – | – | 63 nM | 66.6 nM
UUUCGGCUCGAGAAGGUCUAUCGACAUGAGGAUCACCCAUGUUGCCAUGGAAGGAUAUCGAAGGCAGCACGGGAAAUAGUCCGG | 185 nM | 53.3 nM | – | –
UGUUGUAUUACAGGAUAUCUAGUAUUUUAAUUUAGAGAAGGGUAUUCACAUGAGGAUCACCCAUGUAUAUACGAGGAAGUUGUG | 51.3 nM | 61.6 nM | – | –
GUCGUGUGAGGAUAUGAUUUUUCGGCGGGCUUGCGUCUGCUUCAGAAGGCACAUGAGGAUCACCCAUGUUUGUC | – | – | 12 nM | 29.5 nM
UUCCAACGAGGAUAUCGAUGGUGGAACAUGAGGAUCACCCAUGUAUGAGAUAGUGUAGUUCGAGAAGGCGUUCAGU | – | – | 58 nM | 32.3 nM
AGUAGAUCAGGAUAUACAUAAAUGAUAAUUAUGUACUUUUUACAUGAGGAUCACCCAUGUAGAAGGGAUCUACA | – | – | 14.8 nM | 22 nM
GUCAUGGUAACAGGAUAUCGUUGAUAAAAGUUAUACAUGAGGAUCACCCAUGUCCGCACUAAGGGCGAGAAGGGUUAUUAUCAC | 501 nM | 382 nM | – | –
GGCUUCUUCACAGGAUAUGGUUUUUUAAGUAUACAUGAGGAUCACCCAUGUCCAGAAGGGUGAGGGUCCGGCGUACAGUGUCGG | 645 nM | 30.4 nM | – | –
UCAUAUUUACAAGGAUAUCAAUUAUUUAUACAUCCUACAUGAGGAUCACCCAUGUUUUUAUAUUUUGAGAAGGUGUAAUGUCGG | 44.4 nM | 40.4 nM | – | –
UCGGCCCAAGCACAUGAGGAUCACCCAUGUACCACGGCCACCAGAAGGGCAGGGAAGAGGGAUCUGCAGGAUAUGGGCACUAGC | 14.4 nM | 9.6 nM | – | –
CUCGUGUGAGGAUAUGCGGGCGGGCGCGUUUGUGUUUGUUUGUAGAAGGUACAUGAGGAUCACCCAUGUGCUGG | – | – | 24 nM | 80.9 nM
UGUCGGAGCAGAGGAUAUUACAUGAGGAUCACCCAUGUAUGAACCAAUAGCUGGAAACAGCAAAGUAAGAAGGCUGCUCCGACA | – | – | 6.28 nM | 79.4 nM
AUCAUGAGAGGAUAUACAUGAGGAUCACCCAUGUGGUCAUCUCCACGGGCUCAAUUACGUAGAAGGCUCAUUUG | – | – | 18 nM | 66.2 nM
UCCGCGCGCGUAGGAUAUACAUGAGGAUCACCCAUGUACCCAGAUGGCUUCCUGAAUCUUGCAAUGUAGAAGGACGCCCGUGGG | – | – | 37.9 nM | 42.5 nM
AUAAGCUCGUCAGGAUAUACGUCACUGCUUCGGCAGUGAGGUAUGAUCACAUGAGGAUCACCCAUGUAGAAGGGACGAGCUUAU | – | – | 5.63 nM | 8.57 nM
